Screening results from PubChem.
SUMO1-SIM PPI: alters human SUMO1 binding to SIM partners; P63165; SUMO1 binding to a labelled peptide, TR-FRET, 1 h; inhibition, % at 20 µM; 0.33% of 360,000 active; in the data active = inhibition above about 37%
Target sequence (P63165 whole entry, looked up): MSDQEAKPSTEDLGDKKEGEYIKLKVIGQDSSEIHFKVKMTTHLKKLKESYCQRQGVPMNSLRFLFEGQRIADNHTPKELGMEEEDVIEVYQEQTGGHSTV
Scp-1 inhibitor: Scp-1 (human) phosphatase inhibition | inhibition, % at 20 µM | 0.88% of 340,000 active | AID 493091 | Recombinant Scp1, phosphopeptide, malachite green phosphate absorbance;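 active = inhibition above about 50% at 20 µM, limit read from the data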;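 also: plate controls were DMSO wells with enzyme for no effect and wells lacking enzyme for full effect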
Target sequence (Q9GZU7 76-261 limits assumed): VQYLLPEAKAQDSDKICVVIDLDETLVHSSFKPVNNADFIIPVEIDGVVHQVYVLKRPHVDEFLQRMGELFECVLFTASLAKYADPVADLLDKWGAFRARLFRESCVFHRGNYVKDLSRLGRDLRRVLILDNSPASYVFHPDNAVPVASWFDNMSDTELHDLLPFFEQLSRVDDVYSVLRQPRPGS
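assay system = SCP-1 phosphatase catalytic domain, residues 76-261 | buffer or medium = 50 mM Tris acetate pH 5.5, 0.005% Tween-20, 10 mM MgCl2 | incubation = enzyme reaction 45 min at room temperature, colour 5 min, stabilisation 30 min | signal = Phosphate-binding colour reagent, absorbance read at 630 nm | measure = % inhibition at 20 µM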
LMPTP block: blocks human LMPTP phosphatase. P24666. recombinant LMPTP-A, OMFP fluorogenic substrate, fluorescence intensity. inhibition, % at 20 µM. 0.22% of 360,000 active. AID 651560;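 active = compounds that cut the enzyme signal by at least half of the control window in the single-dose screen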;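 also: plate controls were DMSO wells with enzyme plus substrate for no effect and substrate without enzyme for full effect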
Target sequence (P24666 whole entry, looked up): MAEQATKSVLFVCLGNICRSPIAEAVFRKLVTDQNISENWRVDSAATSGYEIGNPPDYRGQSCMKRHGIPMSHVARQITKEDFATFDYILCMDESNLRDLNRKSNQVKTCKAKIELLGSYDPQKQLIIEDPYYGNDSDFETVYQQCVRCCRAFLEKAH
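Test system: LMPTP-A phosphatase enzyme. Amount: LMPTP-A at 0.625 nM final in the reaction. Reagent: OMFP substrate, 400 µM final. Times: 50 min at room temperature. Signal: endpoint fluorescence intensity from OMFP dephosphorylation. Read-out basis: % inhibition. Benchmarks: no-enzyme and uninhibited controls.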
STEP block: inhibitors of human striatal-enriched phosphatase STEP | P54829 | recombinant STEP, OMFP fluorogenic substrate, fluorescence | inhibition, % at 20 µM | 0.25% of 360,000 active | AID 588621;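 active = inhibition at 20 µM, scaled per plate between control wells, above about 37%, limit read from the data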;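 also: 0% = DMSO with enzyme and substrate and 100% = substrate only without enzyme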
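Test system: STEP tyrosine phosphatase / Reagent: OMFP at 25 µM / Doses: 20 µM, 1% DMSO / Read-out: percent inhibition scaled to no-enzyme and uninhibited-enzyme controls, plate-pattern corrected / Detection: FITC-channel fluorescence of OMFP product / Medium: Bis-Tris buffer pH 6.0, 2.5 mM DTT, 0.005% Tween 20 / Schedule: 20 min at room temperature, dark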
DNMT1 block: inhibitors of human DNMT1; P26358; DNMT1 molecular beacon, Hinp1I cleavage, fluorescence; inhibition (reported as % activation of signal), % at 10 µM; 0.83% of 360,000 active; in the data active = inhibition above about 50%
GRK2 inh: blocks RNA aptamer binding to human GRK2 | bead flow cytometry, FAM-aptamer displacement from GRK2 | inhibition of aptamer binding, % at 10 µM | 0.59% of 330,000 active | AID 488847;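 active = inhibition of aptamer binding above 40%, roughly 3 SD of noise, on plates passing a quality check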;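 also: median bead fluorescence of bound FAM aptamer so fluorescent compounds give negative values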
Scp1 confirm: confirmation of human Scp-1 phosphatase inhibitors | shares compounds with Scp-1 inhibitor | recombinant SCP-1 catalytic domain, phosphate release, malachite green absorbance | inhibition, % at 20 µM | 61% of 2,500 active | AID 540281;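 also: plate controls were DMSO with enzyme for no effect and buffer wells lacking enzyme for full effect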
MG interference: counter-screen for Scp-1 inhibitors: colorimetric interference; Colorimetric interference counterscreen, malachite green absorbance 630 nm; apparent inhibition (interference), % at 20 µM; shares compounds with Scp-1 inhibitor; AID 540313; 2,500 tested, under 10 active;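 also: compounds added after enzyme reaction finished so only phosphate colour detection is probed; plate controls were DMSO wells with completed Scp-1 reaction for no effect and substrate wells lacking enzyme for full effect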
Scp-1 Tm shift: Scp-1 (human) binding by thermal shift. 25% of 1,500 active. thermal shift relative to vanadate control, % at 40 µM. shares compounds with Scp-1 inhibitor. Recombinant SCP1, Sypro Orange thermal shift Tm;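 active = substances whose mean melting-temperature shift, as a percentage of the reference inhibitor's shift, reaches about 5.3%, limit read from the data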;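 also: 0% = Tm of DMSO wells and 100% = Tm with sodium orthovanadate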
An asterisk follows results filed as active; / = no result given. Sampled rows, rich in hits. Any-hit rate of the full collection: about 2.1%.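 The calls were made as follows, unless noted: active = inhibition of at least 30% at 20 µM; inactive = the rest.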

SMILES	SUMO1-SIM PPI	Scp-1 inhibitor	LMPTP block	STEP block	DNMT1 block	GRK2 inh	Scp1 confirm	MG interference	Scp-1 Tm shift
CNc1c(NS(=O)(=O)c2ccc(OC)c(Cl)c2)c(=O)oc2ccccc12	5	-10	-1	-3	-1	2	/	/	/
O=C(C(=O)N1CCN(C(=O)c2ccco2)CC1)c1ccccc1	-2	/	-2	/	/	/	/	/	/
CCc1cc(=O)oc2c3c(cc(OCC(=O)Nc4cccnc4)c12)OC(C)(C)CC3	6	7	2	0	0	0	/	/	/
CCC(=O)/C=C1\Sc2ccc(OC)cc2N1CC	1	-3	0	0	6	4	/	/	/
Cc1ccc(C)c(OCCn2ccnc2)c1	6	59*	0	-3	2	9	39*	-11	-14
CCOc1ccc(S(=O)(=O)NCc2ccccc2)cc1C(N)=O	-5	-5	0	3	3	0	/	/	/
CC1(Cc2ccc(Cl)cc2)C(=O)Nc2c(Cl)cccc21 (stereo not drawn)	1	/	0	0	1	/	/	/	/
O=C(O)/C=C/c1cnc2ccccc2c1	-4	55*	0	0	2	0	10	-13	/
COC(=O)CSc1nc(SCc2ccccc2Cl)nc2c1CCCC2	1	53*	5	2	-5	0	-5	-3	/
Nc1cccc2c1C(=O)c1ccc(Cl)cc1C2=O	-17	50*	31	4	31	/	26	-6	/
C#Cc1ccc([C@@H]2C=C(C(=O)O)O[C@H](OCc3ccc(CO)cc3)C2)cc1	-1	57*	0	2	45	/	68*	0	2
CCC(CO)Oc1cc(NCc2ccccc2)c2ncn(C(C)C)c2c1 (stereo not drawn)	0	0	0	-2	-12	1	/	/	/
Cc1cc(C)cc(NC(=S)N2CCN(c3ncc(C(F)(F)F)cc3Cl)CC2)c1	1	-11	1	1	8	0	/	/	/
COc1cccc(-c2cnc(C(O)c3cc(C)cc(C)c3)[nH]2)c1 (stereo not drawn)	1	/	-1	-2	-2	/	/	/	/
O=C(N/N=C/c1ccc2c(c1)OCO2)c1sc2cccc(Cl)c2c1Cl	-3	-7	1	0	35	0	/	/	/
Cc1ccc(C(=O)Nc2ccc(N3CCN(C(=O)c4ccco4)CC3)cc2)c(Cl)c1	-2	68*	2	3	-12	0	-11	-10	/
CCOc1cc(/C=C2\SC(=O)N(CC(=O)Nc3ccccc3F)C2=O)cc([N+](=O)[O-])c1O	-25	85*	2	4	0	3	62*	-7	21*
CCOc1ccc(C(=O)Nc2cc(C)c3c(=O)oc4ccccc4c3n2)cc1	-45	-9	0	6	46	0	/	/	/
N#Cc1ccccc1N1CCN(C(=O)c2ccc(NC(=O)c3ccc(Br)o3)cc2)CC1	11	60*	12	1	1	1	73*	-4	-1
